Data as given in ChEMBL document CHEMBL1275265, “Synthesis and biological evaluation of N-antipyrine-4-substituted amino-3-chloromaleimide derivatives” (Eur J Med Chem, 2010).
In brackets after ≈: the same amount, converted by molar mass. Activity calls are given as the source filed them. The calls are words filed in the database; no cut-off is given here.

Legend:
[1] = tested on: Salmonella typhimurium; test: Antibacterial activity against Salmonella Typhimurium ATCC 14028 at < 100 ug/mL by agar dilution method; format: functional, organism-based; details: Salmonella enterica subsp. enterica serovar Typhimurium
How it was run: (§1)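 Agar dilution on 1 mL Mueller-Hinton agar slants. Compounds were serially two-fold diluted in DMSO (final DMSO ≤2%) to give 10–100 µg/mL in the medium. Bacteria were grown on MHA at 35 °C for 24 h, suspended in 0.86% saline at 1.5 × 10^8 cell/mL (0.5 McFarland), and 1 µL was added per slant. Slants were incubated at 35 °C. Drug-free blank included; each assay run three times; MIC recorded.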

[2] = tested on: Proteus mirabilis; test: Antibacterial activity against Proteus mirabilis ATCC 25933 at < 100 ug/mL by agar dilution method; format: functional, organism-based; how it was run: as §1
[3] = tested on: Aspergillus flavus; test: Antifungal activity against Aspergillus flavus ATCC 9170 by agar dilution method; format: functional, organism-based
How it was run: (§2)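 Filamentous fungi (hyalohyphomycetes, dermatophytes) were grown on SDA. Spore suspensions were set to 1.0–5.0 × 10^6 spores/mL by hemocytometer count. 1 µL was inoculated onto 1 mL SDA slants holding compound at 10–100 µg/mL (two-fold DMSO dilutions, final DMSO ≤2%), then incubated at 28–30 °C. Drug-free blank and ketoconazole control included; repeated three times; MIC determined.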

[4] = tested on: Aspergillus niger; test: Antifungal activity against Aspergillus niger ATCC 9092 by agar dilution method; format: functional, organism-based; how it was run: as §2
[5] = tested on: Microsporum canis; test: Antifungal activity against Microsporum canis C112 by agar dilution method; format: functional, organism-based; how it was run: as §2
[6] = tested on: Candida albicans; test: Antifungal activity against Candida albicans ATCC 10231 by agar dilution method; format: functional, organism-based
How it was run: (§3)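 Yeasts were grown on Sabouraud dextrose agar and adjusted to 1.0–5.0 × 10^6 cell/mL (0.5 McFarland). Agar dilution used 1 mL SDA slants holding two-fold DMSO dilutions of compound at 10–100 µg/mL, with final DMSO ≤2%. 1 µL of inoculum was added per slant, then incubated at 35 °C. Drug-free blank and ketoconazole positive control included; triplicate runs; MIC read.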

[7] = tested on: Pichia kudriavzevii; test: Antifungal activity against Candida krusei ATCC 6582 by agar dilution method; format: functional, organism-based; how it was run: as §3
[8] = tested on: Staphylococcus saprophyticus; test: Antibacterial activity against Staphylococcus saprophyticus ATCC 35552 at < 100 ug/mL by agar dilution method; format: functional, organism-based; how it was run: as §1
[9] = tested on: Streptococcus agalactiae; test: Antibacterial activity against Streptococcus agalactiae ATCC 13813 at < 100 ug/mL by agar dilution method; format: functional; how it was run: as §1
[10] = tested on: Pseudomonas aeruginosa; test: Antibacterial activity against Pseudomonas aeruginosa ATCC 27853 at < 100 ug/mL by agar dilution method; format: functional, organism-based; how it was run: as §1
[11] = tested on: Staphylococcus aureus; test: Antibacterial activity against Staphylococcus aureus ATCC 6538P at < 100 ug/mL by agar dilution method; format: functional, organism-based; how it was run: as §1
[12] = tested on: Aspergillus fumigatus; test: Antifungal activity against Aspergillus fumigatus ATCC 26934 by agar dilution method; format: functional; how it was run: as §2
[13] = tested on: Cryptococcus neoformans; test: Antifungal activity against Cryptococcus neoformans ATCC 32264 by agar dilution method; format: functional; how it was run: as §3
[14] = tested on: Nannizzia gypsea; test: Antifungal activity against Microsporum gypseum C115 by agar dilution method; format: functional; how it was run: as §2
[15] = tested on: Rhizopus; test: Antifungal activity against Rhizopus CL35 by agar dilution method; format: functional; how it was run: as §2
[16] = tested on: Trichophyton mentagrophytes; test: Antifungal activity against Trichophyton mentagrophytes ATCC 9972 by agar dilution method; format: functional; how it was run: as §2
[17] = tested on: Trichophyton rubrum; test: Antifungal activity against Trichophyton rubrum C137 by agar dilution method; format: functional; how it was run: as §2
[18] = tested on: Bacillus cereus; test: Antibacterial activity against Bacillus cereus ATCC 14579 at < 100 ug/mL by agar dilution method; format: functional; how it was run: as §1
[19] = tested on: Bacillus subtilis; test: Antibacterial activity against Bacillus subtilis ATCC 23858 at < 100 ug/mL by agar dilution method; format: functional, organism-based; how it was run: as §1
[20] = tested on: Enterobacter cloacae; test: Antibacterial activity against Enterobacter cloacae ATCC 35030 at < 100 ug/mL by agar dilution method; format: functional, organism-based; how it was run: as §1
[21] = tested on: Escherichia coli; test: Antibacterial activity against Escherichia coli ATCC 11775 at < 100 ug/mL by agar dilution method; format: functional, organism-based; how it was run: as §1
[22] = Toxicity in Artemia salina assessed as mortality after 24 hrs; format: organism-based; details: in vivo
How it was run: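 Artemia salina hatched at pH 9.0 (Na2CO3), 25 °C, strong aeration, continuous light (2000 Lux). Phototropic nauplii were collected about 12 h after hatching, and groups of 10 were exposed per well to various compound concentrations for 24 h. Survivors were counted and % deaths calculated.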

[23] = tested on: Mus musculus; test: Antinociceptive activity in Swiss mouse assessed as inhibition of acetic acid-induced writhing at 10 mg/kg, ip administered 30 mins before acetic acid challenge measured after 20 mins relative to control; format: functional; details: route intraperitoneal
How it was run: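 Mice were given 10 mg/kg i.p. in Tween 80/0.9% NaCl (Tween ≤5%) 30 min before i.p. 0.6% acetic acid, at 20–22 °C. Abdominal constrictions plus hind-limb stretching were counted cumulatively over 20 min in individual funnels. Groups of six, randomized and blinded. Inhibition was calculated versus vehicle controls (10 ml/kg i.p.); ANOVA with Dunnett's test.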

[24] = tested on: Mus musculus; test: Ratio of acetyl salicylic acid ID50 to compound ID50 for inhibition of acetic acid-induced abdominal contraction in ip dosed Swiss mouse; format: functional, Abdominal cavity
[25] = tested on: Mus musculus; test: Ratio of metamizole ID50 to compound ID50 for inhibition of acetic acid-induced abdominal contraction in ip dosed Swiss mouse; format: functional, Abdominal cavity
[26] = tested on: Mus musculus; test: Antinociceptive activity in Swiss mouse assessed as inhibition of formalin-induced paw licking activity at 10 mg/kg, ip administered 30 mins before formalin challenge measured after 5 mins; format: functional; details: route intraperitoneal
How it was run: (§4)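 Formalin test in mice pretreated i.p. with vehicle or 10 mg/kg test agent 30 min before formalin injection. Animals were acclimatized 5 min in a glass cylinder with an angled mirror. Licking time was recorded for the early phase (0–5 min) and the late phase (15–30 min) after formalin. Values are mean ± S.E.M.; ANOVA with Dunnett's test.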

[27] = tested on: Mus musculus; test: Antinociceptive activity in Swiss mouse assessed as inhibition of formalin-induced paw licking activity at 10 mg/kg, ip administered 30 mins before formalin challenge measured after 15 to 30 mins; format: functional; details: route intraperitoneal; how it was run: as §4
[28] = tested on: Mus musculus; test: Antinociceptive activity in Swiss mouse assessed as inhibition of acetic acid-induced abdominal contraction at 0.1 to 100 mg/kg, ip administered 30 mins before acetic acid challenge measured after 20 mins relative to control; format: functional, Abdominal cavity; details: dose mg/kg 0.1-100; route intraperitoneal
How it was run: (§5)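 Writhing dose-response in mice: compounds at 0.1–10 mg/kg and standard drugs at 10–100 mg/kg, i.p. in Tween 80/saline, 30 min before i.p. 0.6% acetic acid. Constrictions and stretches were counted for 20 min at 20–22 °C, with six to eight animals per group. ID50 (dose halving the response versus control) was given as geometric mean with 95% confidence limits.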

[29] = tested on: Mus musculus; test: Antinociceptive activity in ip dosed Swiss mouse assessed as inhibition of acetic acid-induced abdominal contraction administered 30 mins before acetic acid challenge measured after 20 mins; format: functional; details: Abdominal cavity, read-out: ID50 (the source's name); how it was run: as §5

SMILES | Activity [1] | Activity [2] | Activity [3] | Activity [4] | Activity [5] | Activity [6] | Activity [7] | Activity [8] | Activity [9] | Activity [10] | Activity [11] | MIC [12] | MIC [13] | MIC [14] | Activity [18] | Activity [19] | Activity [20] | Activity [21] | LC50 at 24 h [22] | inhibition in vivo at 10 mg/kg [23] | other results
Cc1c(N2C(=O)C(Cl)=C(Nc3ccccc3)C2=O)c(=O)n(-c2ccccc2)n1C | inactive | inactive | Active | Active | Active | Active | Active | inactive | inactive | inactive | inactive | > 100 mg/L | > 100 mg/L | > 100 mg/L | inactive | inactive | inactive | inactive | > 1000 mg/L | 71.6% | MIC [15]: 80 mg/L (≈ 196 µM); MIC [16]: > 100 mg/L; MIC [17]: > 100 mg/L
Cc1c(N2C(=O)C(Cl)=C(Nc3ccc(Br)cc3)C2=O)c(=O)n(-c2ccccc2)n1C | inactive | inactive | Active | Active | Active | Active | Active | inactive | inactive | inactive | inactive | > 100 mg/L | > 100 mg/L | > 100 mg/L | inactive | inactive | inactive | inactive | > 1000 mg/L | 97.5% | MIC [15]: 100 mg/L (≈ 205 µM); MIC [16]: > 100 mg/L; MIC [17]: > 100 mg/L; Ratio [24]: 233; Ratio [25]: 284; inhibition in vivo at 10 mg/kg [26]: 11.4%; inhibition in vivo at 10 mg/kg [27]: 22.5%; inhibition (INH) [28]: 97.5%; ED50 [29]: 0.57 µmol/kg
Cc1c(N2C(=O)C(Cl)=C(Nc3ccc(Cl)cc3)C2=O)c(=O)n(-c2ccccc2)n1C | inactive | inactive | – | – | – | – | – | inactive | inactive | inactive | inactive | – | – | – | inactive | inactive | inactive | inactive | > 1000 mg/L | 97.4% | Ratio [24]: 33; inhibition in vivo at 10 mg/kg [26]: 28.2%; inhibition in vivo at 10 mg/kg [27]: 29.3%; inhibition (INH) [28]: 97.4%; ED50 [29]: 4.05 µmol/kg
Cc1c(N2C(=O)C(Cl)=C(NCc3ccccc3)C2=O)c(=O)n(-c2ccccc2)n1C | inactive | inactive | Active | Active | Active | Active | Active | inactive | inactive | inactive | inactive | 100 mg/L (≈ 236 µM) | 40 mg/L (≈ 94.6 µM) | > 100 mg/L | inactive | inactive | inactive | inactive | > 1000 mg/L | 35.4% | MIC [15]: > 100 mg/L; MIC [16]: 100 mg/L (≈ 236 µM); MIC [17]: 100 mg/L (≈ 236 µM)
CCc1ccc(NC2=C(Cl)C(=O)N(c3c(C)n(C)n(-c4ccccc4)c3=O)C2=O)cc1 | inactive | inactive | Active | Active | Active | Active | Active | inactive | inactive | inactive | inactive | > 100 mg/L | > 100 mg/L | 100 mg/L (≈ 229 µM) | inactive | inactive | inactive | inactive | > 1000 mg/L | 49.5% | MIC [15]: > 100 mg/L; MIC [16]: > 100 mg/L; MIC [17]: > 100 mg/L
Cc1c(N2C(=O)C(Cl)=C(Nc3ccc(F)cc3)C2=O)c(=O)n(-c2ccccc2)n1C | inactive | inactive | Active | Active | Active | Active | Active | inactive | inactive | inactive | inactive | > 100 mg/L | > 100 mg/L | 100 mg/L (≈ 234 µM) | inactive | inactive | inactive | inactive | > 1000 mg/L | 93.2% | MIC [15]: > 100 mg/L; MIC [16]: > 100 mg/L; MIC [17]: > 100 mg/L; Ratio [24]: 182; Ratio [25]: 222; inhibition in vivo at 10 mg/kg [26]: 28.9%; inhibition in vivo at 10 mg/kg [27]: 4.5%; inhibition (INH) [28]: 96.7%; ED50 [29]: 0.73 µmol/kg
CC(=O)Oc1ccccc1C(=O)O [ASPIRIN] | – | – | – | – | – | – | – | – | – | – | – | – | – | – | – | – | – | – | – | 35% | inhibition in vivo at 10 mg/kg [26]: 16%; inhibition in vivo at 10 mg/kg [27]: 45%; inhibition (INH) [28]: 83%
Cc1c(N2C(=O)C(Cl)=C(Nc3ccc(Cl)c(Cl)c3)C2=O)c(=O)n(-c2ccccc2)n1C | inactive | inactive | Active | Active | Active | Active | Active | inactive | inactive | inactive | inactive | > 100 mg/L | > 100 mg/L | 100 mg/L (≈ 209 µM) | inactive | inactive | inactive | inactive | > 1000 mg/L | 75% | MIC [15]: 80 mg/L (≈ 167 µM); MIC [16]: > 100 mg/L; MIC [17]: > 100 mg/L
